# In the library only some 2.3% were active in any assay of this set; here they are far more common.
# TDP2 absorb = TDP2 (human) inhibition, absorbance primary screen; O95551; recombinant TDP2, T5PNP hydrolysis, p-nitrophenol absorbance 415 nm; inhibition, % at 12.8 µM; 370,000 tested, 0.34% active;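 active means inhibition above the mean of all tested compounds plus 3 SD, set per campaign, cut at about 25% in these data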;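 further: 0% = DMSO with enzyme and 100% = buffer with substrate but no TDP2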
#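 Test system: Human TDP2 enzyme | Reagent: 5 mM T5PNP | Compound dosing: 12.8 µM single point, 1% DMSO | Incubation: Enzyme reaction with compound for 2 h at 37 °C | Technique: p-Nitrophenol epi absorbance | Read-out: % inhibition relative to enzyme-containing and enzyme-free wells | Benchmarks: High control without enzyme, low control DMSO plus TDP2 | Replicates: Singlicate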
# PAFAH2 inh = inhibitors of human PAFAH2; Q99487; recombinant PAFAH2, FP-rhodamine activity probe, fluorescence polarization; inhibition, % at 3.39 µM; 340,000 tested, 0.99% active;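 active means inhibition above the mean over all tested compounds plus 3 SD, cut at about 30% in these data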;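 further: inhibitors block probe labeling of enzyme so polarization drops; 0% = enzyme with DMSO and 100% = wells lacking PAFAH2 protein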
# PAFAH1B2 inh = blocks human PAF acetylhydrolase 1b catalytic subunit 2 | P68402 | recombinant PAFAH1B2, FP-rhodamine activity probe, fluorescence polarization | inhibition, % at 3.39 µM | 340,000 tested, 1.2% active | AID 492953;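 active means inhibition above the mean of all tested compounds plus 3 SD, cut at about 24% in these data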;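 further: 0% = enzyme with DMSO and 100% = wells lacking PAFAH1B2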
# Apaf-1 inh = inhibitors of human Apaf-1 apoptosome; O14727; reconstituted apoptosome caspase-3 activity, DEVD-Rh110 fluorescence; inhibition, % at 20 µM; 330,000 tested, 0.71% active; active means inhibition of at least 40% at 20 µM;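 further: plate controls were DMSO wells for no effect and DEVD-CHO caspase inhibitor wells for full effect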
#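 detection = Rh110 fluorescence intensity | test system = biochemical Apaf-1 apoptosome reconstitution | also added = cytochrome c and DEVD-Rh110 substrate | schedule = 30 min plus 50 min, RT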
# PAFAH1B3 FP inh = blocks human PAF acetylhydrolase 1B catalytic subunit 3 | Q15102 | recombinant PAFAH1B3, FP-rhodamine probe, fluorescence polarization | inhibition, % at 3.39 µM | 340,000 tested, 0.28% active;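 active means inhibition above the screen-wide average of all tested compounds plus 3 SD, cut at about 25% in these data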;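 further: 0% = enzyme with DMSO only and 100% = wells lacking PAFAH1B3 protein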
# PAFAH2 FP conf = confirmation of human PAFAH2 inhibitors. shares compounds with PAFAH2 inh. recombinant PAFAH2, FP-rhodamine activity probe, fluorescence polarization. inhibition, % at 3.39 µM. 2,300 tested, 65% active. AID 493030;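 active means mean inhibition over three repeats above a set limit taken from the earlier primary screen, cut at about 30% in these data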;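 further: inhibitor blocks binding of rhodamine activity probe so polarization falls; 0% = enzyme with DMSO and 100% = wells lacking PAFAH2 protein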
# * marks the source's active call; other numbers are inactive results; / = not tested or not shown.
SMILES,TDP2 absorb,PAFAH2 inh,PAFAH1B2 inh,Apaf-1 inh,PAFAH1B3 FP inh,PAFAH2 FP conf
CCOC(=O)C(NC(=O)c1ccccc1)=C(C)C,1,5,2,-5,5,/
COc1ccc(C(=O)ON=C2CCN(C)CC2)cc1,4,75*,5,-3,1,63*
CC(NC(=O)COC(=O)c1ccc(CO)cc1)C1CC2CCC1C2 (stereo unspecified),2,68*,2,1,2,64*
Cc1ccc(S(=O)(=O)N2CCN(CC(=O)Nc3ccccc3Cl)CC2)cc1,11,-1,8,4,4,/
O=C(Cn1cnc2ccccc2c1=O)N1CCCCC1,-4,/,/,/,/,/
C#CCN1CC(N(C)CCOC(=O)c2cc(C)cc(C)c2)CS1(=O)=O (stereo unspecified),-2,/,/,/,/,/
O=C(Nc1ccc(-c2csc(Nc3ccccc3)n2)cc1)c1cc([N+](=O)[O-])cc(C(F)(F)F)c1,-3,50*,23,-5,22,-8
COc1cc(/C=C/C(=O)OCC(=O)N2CCC(C)CC2)ccc1O,1,56*,3,0,1,45*
O=C1CCCN1C(=O)CSc1nnnn1-c1cccc(F)c1,-2,28,10,-2,13,/
Cc1ccc(NC(=O)COC(=O)C2CC2)cc1Cl,-9,79*,2,-9,-1,69*
O=C(COC(=O)c1ccc(OC(F)F)cc1)NCCC1=CCCCC1,-12,41*,1,3,-2,15
COc1ccc(CNC(=O)COC(=O)/C=C/c2cccc(Br)c2)cc1OC,-1,5,6,3,9,/
COc1cc(/C=C/C(=O)OCC(=O)NC(C)c2ccccc2)cc(OC)c1OC (stereo unspecified),-9,31*,3,0,8,14
COc1cc(/C=C/C(=O)OCC(=O)Nc2ccc(C)c(S(=O)(=O)N3CCCCC3)c2)ccc1O,-2,67*,2,12,5,73*
O=C(COC(=O)c1c(F)cccc1Cl)NC1CCCCC1,10,66*,3,-10,5,48*
O=C(COC(=O)/C=C/c1ccccc1)NCc1cccs1,-5,61*,4,2,4,47*
CC1(NC(=O)NCCCCCCNC(=O)NC2(C)CCS(=O)(=O)C2)CCS(=O)(=O)C1 (stereo unspecified),-9,44*,-2,0,6,37*
Cc1ccc(S(=O)(=O)N2[C@@H](c3ccc(Cl)cc3)C(C(=O)OC(C)(C)C)=CC[C@H]2c2ccc(Cl)c(Cl)c2)cc1,-16,/,/,/,/,/
COC(=O)C[C@H]1CC[C@@H]2[C@H](COc3ccc(NC(=O)C(C)C)cc3C(=O)N2C)O1,-8,/,/,/,/,/
CN1CCN(S(=O)(=O)c2ccc(SCCOc3ccccc3)nc2)CC1,0,-6,9,2,-3,/
COc1cc(/C=C/C(=O)OCC(=O)c2ccc(S(=O)(=O)N3CCCCC3)cc2)cc(OC)c1OC,-5,4,2,0,-1,/
O=C(NCc1ccccc1)[C@@H]1CCCN1C(=O)[C@H]1CCCN1C(=O)c1ccc(F)cc1F,6,/,/,/,/,/
CN(C)S(=O)(=O)N(CC(=O)N(Cc1ccccc1)Cc1ccccc1)c1ccccc1,-1,38*,-2,10,-2,24
COC(=O)c1ccccc1NC(=O)NCC1CCN(Cc2ccc(OC)cc2)CC1,5,/,/,/,/,/
Cc1ccc(SCc2[nH]nc3c2C(c2ccc(C)o2)C(C#N)=C(N)O3)cc1 (stereo unspecified),7,13,21,24,3,/
SMILES,TDP2 absorb,PAFAH2 inh,PAFAH1B2 inh,Apaf-1 inh,PAFAH1B3 FP inh,PAFAH2 FP conf
CCOc1ccc(CCNC(=O)c2cc3ccsc3n2C)cc1OCC,-4,/,/,/,/,/
Cc1cccc(CN[C@@H]2CC[C@@]34CCCN3C(=O)CCC[C@H]4C2)c1,7,/,/,/,/,/
Cc1ccc(C(=O)OCC(=O)c2ccc[nH]2)s1,2,35*,5,0,6,31*
COc1cccc(NC(=O)COC(=O)c2ccc3c(c2)OCCO3)c1,5,/,/,/,/,/
CCN(CC)S(=O)(=O)c1ccc(Cl)c(NC(=O)COC(=O)C2CCCCC2)c1,-5,46*,7,7,3,31*
O=C(NCCc1ccccc1)C1CCCN(S(=O)(=O)c2cnc[nH]2)C1 (stereo unspecified),10,-1,6,-2,6,/
CCOC(=O)[C@]12CCCC=C1N(Cc1ccc(OC)cc1)C(=O)[C@@H]2CC(=O)N1CCN(C(=O)c2ccco2)CC1,-6,/,/,/,/,/
Cc1ccc(C(=O)COC(=O)c2ccc(Cl)c(N)c2)s1,-11,32*,-2,3,8,22
O=C(COC(=O)C1CC1)NC(=O)c1ccccc1,-22,32*,11,-13,2,13
COc1ccc(CCNC(=O)COC(=O)/C=C/c2ccc(OC)cc2OC)cc1,-1,72*,5,16,13,58*
Cc1ccc(C(=O)O/N=C(\N)Cc2cccs2)cc1[N+](=O)[O-],-2,36*,3,1,5,12
CCC(C(=O)Nc1ccccc1N1CCCC1)c1cccc(Cl)c1 (stereo unspecified),1,/,/,/,/,/
CC(=O)Nc1ccc(NC(=O)COC(=O)c2ccccc2SCC(=O)N2CCCC2)cc1,-12,10,4,3,7,/
Cc1ccc(S(=O)(=O)Nc2c(O)c3ccccc3oc2=O)cc1,16,6,2,7,-4,/
OCCN1CN(c2ccccc2)C(=S)N(c2ccccc2)C1,2,/,/,/,/,/
O=C(COC(=O)CC(c1ccccc1)c1ccccc1)Nc1cccc(F)c1,1,77*,5,12,4,69*
CC1CCC2(CC1)CCC2NCc1ccc(Cl)c(Cl)c1 (stereo unspecified),6,/,/,/,/,/
O=C(COC(=O)c1ccc(Cl)c(S(=O)(=O)N2CCCC2)c1)NC1CCCC1,1,41*,1,6,9,29
O=C(COC(=O)c1cc[n+]([O-])cc1)Nc1ccccc1Cl,6,7,2,16,8,/
Cc1c(C(=O)OC2CCCC2C)[nH]c2c1C(=O)CCC2 (stereo unspecified),-6,59*,0,3,7,39*
CCc1ccc(NC(=O)c2noc3c2CCC3)cc1,-2,31*,8,-1,4,10
Cc1nc(C)c(C(=O)OCC(=O)NCc2ccccc2Cl)s1,4,70*,3,-2,5,63*
COc1ccc(C=C(C#N)C(=O)c2ccccc2)cc1,-4,/,/,/,/,/
CNc1ccc(C(=O)OCC(=O)Nc2ccnn2C(C)C)cc1[N+](=O)[O-],-6,60*,4,-2,3,46*

# Bioassay records (PubChem)
